In ChEMBL document CHEMBL1124748, “Preparation of triazolo[1,5-c]pyrimidines as potential antiasthma agents” (J Med Chem, 1990) one finds ED50 and IC50 data, which are given here for 63 compounds.

Each structure is given as a SMILES string.

The first assay relates to Mus musculus. The assay is described as follows: Effective dose (ip) evaluated by Passive cutaneous anaphylaxis test (PCA) by injecting IgE serum intradermally in mice.
A word on the ED50: it is the midpoint of the dose-response relation. A higher ED50 goes with weaker potency. `Nc1nc2ccnc(-c3cccc(Br)c3)n2n1` registered an ED50 of 142 mg/kg.
Same read-out and setting: to `Nc1nc2ccnc(-c3ccncc3)n2n1` belongs 14 mg/kg.
On the same count and under the same terms, then `Nc1nc2ccnc(Cc3cccc(C(F)(F)F)c3)n2n1`, with 178 mg/kg.
The same measure, in the same setting: then `Nc1nc2ccnc(-c3ccccc3F)n2n1`, with 218 mg/kg; and `Nc1nc2ccnc(-c3ccc(F)cc3)n2n1`, with 178 mg/kg.
The compound `Cn1c(=O)c2nc[nH]c2n(C)c1=O.O` [THEOPHYLLINE] registered an ED50 of 140 mg/kg.
On the same count and under the same terms, then `Nc1nc2ccnc(-c3cccc(C(F)(F)F)c3)n2n1`, with 166 mg/kg; and `Nc1nc2ccnc(-c3cccc(OC(F)F)c3)n2n1`, with 138 mg/kg.

Test system in another assay: not listed separately
Description: Antiasthmatic activity against the immunoglobulin E (IgE) antigen using the human basophil asthma model; I = Inactive at 48 uM. Type of assay: functional.
Usually IC50 stands for the concentration at which inhibition is half-maximal. Read a high IC50 as weaker potency. Take `CCOC(=O)CNc1nc2ccnc(-c3cccc(C(F)(F)F)c3)n2n1`: the IC50 result was “Not Active”.
Turning to `CC(=O)Nc1nc2ccnc(-c3cccc([N+](=O)[O-])c3)n2n1`, the IC50 entry is on record as “Not Active”.
The same measure, in the same setting: then `CC(=O)Nc1nc2c(C)cnc(-c3cccc(N)c3)n2n1`, with “Not Active”; and `Cc1cnc(-c2cccc([N+](=O)[O-])c2)n2nc(N3CCOCC3)nc12`, with “Not Active”.
Same read-out and setting: to `CC(=O)N(C)c1nc2ccnc(-c3cccc(C(F)(F)F)c3)n2n1` belongs “Not Active”.
For `Cc1cnc(-c2ccccc2)n2nc(N)nc12`, the IC50 result is “Not Active”.
On the same count and under the same terms, to `Cc1cnc(-c2cccc([N+](=O)[O-])c2)n2nc(Cl)nc12` belongs “Not Active”; to `Cc1cc2nc(N)nn2c(-c2ccc(C(F)(F)F)cc2)n1`, “Not Active”.
Same read-out and setting: to `Nc1nc2ccnc(-c3ccccc3)n2n1` belongs “Not Active”; to `Nc1nc2ccnc(-c3ccccn3)n2n1`, “Not Active”; to `Nc1nc2ccnc(-c3cccc(CO)c3)n2n1`, “Not Active”.
As for `Nc1nc2cc(C(F)(F)F)nc(-c3cccc(C(F)(F)F)c3)n2n1`, the IC50 result is on record as “Not Active”.
Same read-out and setting: to `Nc1nc2ccnc(-c3cccc(C(=O)O)c3)n2n1` belongs “Not Active”.
For the compound `Nc1nc2ccnc(Cc3cccc(C(F)(F)F)c3)n2n1`, the IC50 entry was “Not Active”.
Still for that read-out and setting: then `Cc1cnc(-c2cccc(N)c2)n2nc(N)nc12`, with “Not Active”; and `C[n+]1cccc(-c2nccc3nc(N)nn23)c1.[I-]`, with “Not Active”.
In the case of `Nc1nc2ccnc(-c3ccccc3F)n2n1`, the half-inhibitory concentration (IC50) result is “Not Active”.
Still for that read-out and setting: to `CNc1cccc(-c2ncc(C)c3nc(NC)nn23)c1` belongs “Not Active”; to `CCCc1c(C)nc(-c2cccc(C(F)(F)F)c2)n2nc(N)nc12`, “Not Active”; to `Nc1nc2ccnc(-c3cc(Cl)cc(Cl)c3)n2n1`, “Not Active”.
Still for that read-out and setting: then `Nc1nc2ccnc(-c3cccs3)n2n1`, with “Not Active”; and `Nc1nc2ccnc(-c3ccc[n+]([O-])c3)n2n1`, with “Not Active”.
In the case of `CN(C)/C=N/c1nc2ccnc(-c3cccc(C(F)(F)F)c3)n2n1`, the IC50 entry was “Not Active”.
Still for that read-out and setting: to `Nc1nc2ccnc(-c3ccc(C(F)(F)F)cc3)n2n1` belongs “Not Active”; to `CN(C)c1nc2ccnc(-c3cccc(C(F)(F)F)c3)n2n1`, “Not Active”; to `Cc1cnc(-c2ccc(C(F)(F)F)cc2)n2nc(N)nc12`, “Not Active”.
As for `Nc1nc2ccnc(-c3cccc(F)c3)n2n1`, the IC50 result is “Not Active”.
On the same count and under the same terms, to `Cc1cccnc1-c1nccc2nc(N)nn12` belongs “Not Active”; to `Cc1ccc(S(=O)(=O)Nc2cccc(-c3ncc(C)c4nc(N)nn34)c2)cc1`, “Not Active”; to `FC(F)(F)c1cccc(-c2nccc3ncnn23)c1`, “Not Active”.
Still for that read-out and setting: then `CCOC(=O)CN(C(C)=O)c1nc2ccnc(-c3cccc(C(F)(F)F)c3)n2n1`, with “Not Active”; and `FC(F)(F)c1cccc(-c2nccc3nc(NCC4CO4)nn23)c1` (stereo unspecified), with “Not Active”; and `Cc1cc2nc(N)nn2c(-c2cccc(C(F)(F)F)c2)n1`, with “Not Active”.
On the same count and under the same terms, to `CCCc1cc2nc(N)nn2c(-c2cccc(C(F)(F)F)c2)n1` belongs “Not Active”.

Test system in the next assay: not listed separately
Description: Antiasthmatic activity against the immunoglobulin E (IgE) antigen using the human basophil asthma model. It counts as functional. The procedure, abridged: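 Leukocytes washed and resuspended in pH 7.4 buffer (25 mM PIPES, 110 mM NaCl, 5 mM KCl, 0.6 mM CaCl2, 1.0 mM MgCl2, 0.03% HSA). Cells preincubated with drug 10 min at 37 °C, then incubated 1 h at 37 °C with shaking. Histamine in HClO4-treated supernatants measured fluorometrically against lysed-cell totals. Triplicates, controls sextuplicate. IC50 from linear regression of percent release.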
With `Nc1nc2ccnc(-c3cccc([N+](=O)[O-])c3)n2n1`, the midpoint of inhibition, the IC50, lay at 3.8 µM.
`Cc1cnc(-c2cccc([N+](=O)[O-])c2)n2nc(N)nc12` displayed an IC50 of 8.7 µM.
Compound `Nc1nc2ccnc(-c3cccc(Br)c3)n2n1` registered an IC50 of 3.7 µM.
Still for that read-out and setting: to `OC(CCl)CNc1nc2ccnc(-c3cccc(C(F)(F)F)c3)n2n1` (stereo unspecified) belongs 9.3 µM; to `Nc1nc2ccnc(-c3ccncc3)n2n1`, 18 µM; to `C#Cc1cccc(-c2nccc3nc(N)nn23)c1`, 12.6 µM.
Compound `CC(=O)Nc1nc2ccnc(-c3cccc(C(F)(F)F)c3)n2n1` gave a 50% inhibitory concentration (IC50) of 20 µM.
Still for that read-out and setting: to `Nc1nc2ccnc(-c3cccnc3)n2n1` belongs 14 µM; to `O=C(O)c1cc(=O)c2c(OCC(O)COc3cccc4oc(C(=O)O)cc(=O)c34)cccc2o1` [CROMOLYN SODIUM], 1000 µM; to `Cc1ccc(S(=O)(=O)Nc2cccc(-c3nccc4nc(N)nn34)c2)cc1`, 1.5 µM.
Still for that read-out and setting: to `Nc1nc2ccnc(-c3cc(C(F)(F)F)cc(C(F)(F)F)c3)n2n1` belongs 0.7 µM; to `Cc1cnccc1-c1nccc2nc(N)nn12`, 2.5 µM.
Same read-out and setting: then `Nc1nc2ccnc(-c3cccc(C(Cl)Cl)c3)n2n1`, with 1 µM.
For `Cc1cnc(-c2cccc(C(F)(F)F)c2)n2nc(N)nc12`, the concentration for half-maximal inhibition (IC50) worked out at 5.6 µM.
On the same count and under the same terms, to `Nc1nc2ccnc(-c3ccc(F)cc3)n2n1` belongs 31.3 µM; to `CCOC(=O)c1ccc(-c2nccc3nc(N)nn23)cc1`, 16.5 µM.
Same read-out and setting: to `Cn1c(=O)c2nc[nH]c2n(C)c1=O.O` [THEOPHYLLINE] belongs 309 µM; to `Nc1nc2ccnc(-c3cccc(C(F)(F)F)c3)n2n1`, 2.2 µM; to `Nc1nc2ccnc(-c3cc[n+]([O-])cc3)n2n1`, 5.6 µM.
On the same count and under the same terms, to `Nc1nc2ccnc(-c3cccc(Cl)c3)n2n1` belongs 4.3 µM.
Compound `CN(C)C(=O)c1cccc(-c2nccc3nc(N)nn23)c1` registered a half-maximal inhibitory concentration (IC50) of 3.5 µM.
Still for that read-out and setting: then `Cc1cccc(-c2nccc3nc(N)nn23)c1`, with 5.5 µM.
`CC(=O)Nc1nc2c(C)cnc(-c3cccc(NS(=O)(=O)c4ccc(C)cc4)c3)n2n1` showed an IC50 of 51.8 µM.
On the same count and under the same terms, to `CC(=O)Nc1nc2ccnc(-c3cccc(NS(=O)(=O)c4ccc(C)cc4)c3)n2n1` belongs 1.6 µM; to `CNc1nc2ccnc(-c3cccc(C(F)(F)F)c3)n2n1`, 10.2 µM.
The same measure, in the same setting: to `Nc1nc2ccnc(-c3cccc(C=O)c3)n2n1` belongs 0.7 µM.
`CCOC(=O)c1cccc(-c2nccc3nc(N)nn23)c1` gave an IC50 of 11.5 µM.
Same read-out and setting: to `Nc1nc2ccnc(-c3cccc(OC(F)F)c3)n2n1` belongs 3.4 µM.
Still for that read-out and setting: then `CC(=O)Nc1nc2c(C)cnc(-c3cccc([N+](=O)[O-])c3)n2n1`, with 11 µM.
